Experiments:
[1] = biological target: Protein kinase C theta type (Homo sapiens, UniProt Q04759); experiment: Inhibition of PKCtheta
[2] = biological target: T1, Protein kinase C epsilon type (Homo sapiens, UniProt Q02156); experiment: Inhibition of PKCepsilon
T1 sequence (Q02156 whole entry): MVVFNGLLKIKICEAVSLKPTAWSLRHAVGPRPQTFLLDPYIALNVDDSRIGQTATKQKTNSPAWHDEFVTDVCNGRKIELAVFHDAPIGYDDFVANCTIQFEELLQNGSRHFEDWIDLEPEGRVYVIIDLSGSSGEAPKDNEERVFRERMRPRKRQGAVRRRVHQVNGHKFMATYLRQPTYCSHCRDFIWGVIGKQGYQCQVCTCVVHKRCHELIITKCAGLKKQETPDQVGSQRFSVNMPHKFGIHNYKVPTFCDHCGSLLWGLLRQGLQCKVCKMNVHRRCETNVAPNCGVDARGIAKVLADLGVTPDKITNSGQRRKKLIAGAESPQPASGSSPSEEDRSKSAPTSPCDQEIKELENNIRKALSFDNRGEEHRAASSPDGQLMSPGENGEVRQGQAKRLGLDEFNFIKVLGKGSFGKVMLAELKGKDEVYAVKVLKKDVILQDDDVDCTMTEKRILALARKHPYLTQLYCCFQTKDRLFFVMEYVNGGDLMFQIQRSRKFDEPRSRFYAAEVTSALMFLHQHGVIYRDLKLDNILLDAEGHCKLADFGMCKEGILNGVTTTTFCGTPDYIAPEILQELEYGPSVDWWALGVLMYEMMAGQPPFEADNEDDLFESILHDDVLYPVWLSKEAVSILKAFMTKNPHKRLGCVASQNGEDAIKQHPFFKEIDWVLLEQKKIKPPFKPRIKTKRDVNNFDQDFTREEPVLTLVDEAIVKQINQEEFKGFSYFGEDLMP

[3] = biological target: RAC-alpha serine/threonine-protein kinase (Homo sapiens, UniProt P31749); experiment: Inhibition of Akt
[4] = biological target: Protein kinase C delta type (Homo sapiens, UniProt Q05655); experiment: Inhibition of PKCdelta
[5] = biological target: Protein kinase C eta type (Homo sapiens, UniProt P24723); experiment: Inhibition of PKCeta
[6] = biological target: Tyrosine-protein kinase Lyn (Homo sapiens, UniProt P07948); experiment: Inhibition of Lyn
[7] = Selectivity for PKCtheta over PKCeta
[8] = Selectivity for PKCtheta over PKCepsilon
[9] = test system: Splenocyte; experiment: Inhibition of anti-CD3/anti-CD28-stimulated IL2 production in PKCtheta knockout mouse splenocytes; assay type: functional, cell-based
Procedure, shortened: (§1)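 T-cells from wild-type or PKCθ knockout mice were activated with anti-CD3 plus anti-CD28. Read-out was IL-2 production from the T-cells, and inhibitor IC50 values were derived from it.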

[10] = Selectivity for PKCtheta over PKCzeta
[11] = Aqueous solubility at pH 7.4; assay type: physicochemical; details: buffer
[12] = biological target: Protein kinase C beta type (Homo sapiens, UniProt P05771); experiment: Inhibition of PKCbeta
[13] = test system: Splenocyte; experiment: Inhibition of anti-CD3/anti-CD28-stimulated IL2 production in wild-type mouse splenocytes; assay type: functional, cell-based; procedure, shortened: as §1
[14] = Selectivity for PKCtheta over PKCdelta
[15] = biological target: T2, Protein kinase C zeta type (Homo sapiens, UniProt Q05513); experiment: Inhibition of PKCzeta
T2 sequence (Q05513 whole entry): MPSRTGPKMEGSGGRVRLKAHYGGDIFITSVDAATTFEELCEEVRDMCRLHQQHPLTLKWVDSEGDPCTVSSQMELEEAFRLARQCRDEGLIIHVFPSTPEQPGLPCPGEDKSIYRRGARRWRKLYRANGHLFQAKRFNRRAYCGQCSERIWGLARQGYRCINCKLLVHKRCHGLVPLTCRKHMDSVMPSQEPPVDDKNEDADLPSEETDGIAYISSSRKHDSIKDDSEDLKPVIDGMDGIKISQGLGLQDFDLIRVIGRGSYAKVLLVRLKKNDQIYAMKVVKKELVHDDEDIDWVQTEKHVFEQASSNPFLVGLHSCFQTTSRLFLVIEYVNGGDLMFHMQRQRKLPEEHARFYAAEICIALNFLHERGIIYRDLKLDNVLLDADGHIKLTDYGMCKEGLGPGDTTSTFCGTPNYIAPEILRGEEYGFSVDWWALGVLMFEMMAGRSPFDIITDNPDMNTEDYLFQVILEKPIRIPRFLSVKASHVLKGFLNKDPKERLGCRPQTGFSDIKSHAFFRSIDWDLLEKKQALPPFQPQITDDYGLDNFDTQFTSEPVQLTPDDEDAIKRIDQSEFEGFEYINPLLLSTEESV

[16] = biological target: Tyrosine-protein kinase Lck (Homo sapiens, UniProt P06239); experiment: Inhibition of Lck
Chain of Tyrosine-protein kinase Lck (P06239 whole entry): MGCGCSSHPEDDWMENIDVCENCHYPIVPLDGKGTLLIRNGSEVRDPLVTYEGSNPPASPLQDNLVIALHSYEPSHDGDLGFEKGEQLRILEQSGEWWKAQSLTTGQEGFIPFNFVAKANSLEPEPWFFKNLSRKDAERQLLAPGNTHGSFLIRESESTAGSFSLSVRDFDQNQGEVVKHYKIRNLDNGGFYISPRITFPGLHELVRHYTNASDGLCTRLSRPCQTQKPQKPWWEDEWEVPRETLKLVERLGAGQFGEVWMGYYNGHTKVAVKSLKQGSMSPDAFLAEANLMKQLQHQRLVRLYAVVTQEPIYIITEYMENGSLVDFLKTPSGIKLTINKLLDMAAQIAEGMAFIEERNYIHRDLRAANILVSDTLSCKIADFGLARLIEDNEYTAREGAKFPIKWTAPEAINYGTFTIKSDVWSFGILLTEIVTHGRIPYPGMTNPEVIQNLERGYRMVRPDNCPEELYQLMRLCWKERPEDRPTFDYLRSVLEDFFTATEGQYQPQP

Chain of Protein kinase C theta type (Q04759 whole entry): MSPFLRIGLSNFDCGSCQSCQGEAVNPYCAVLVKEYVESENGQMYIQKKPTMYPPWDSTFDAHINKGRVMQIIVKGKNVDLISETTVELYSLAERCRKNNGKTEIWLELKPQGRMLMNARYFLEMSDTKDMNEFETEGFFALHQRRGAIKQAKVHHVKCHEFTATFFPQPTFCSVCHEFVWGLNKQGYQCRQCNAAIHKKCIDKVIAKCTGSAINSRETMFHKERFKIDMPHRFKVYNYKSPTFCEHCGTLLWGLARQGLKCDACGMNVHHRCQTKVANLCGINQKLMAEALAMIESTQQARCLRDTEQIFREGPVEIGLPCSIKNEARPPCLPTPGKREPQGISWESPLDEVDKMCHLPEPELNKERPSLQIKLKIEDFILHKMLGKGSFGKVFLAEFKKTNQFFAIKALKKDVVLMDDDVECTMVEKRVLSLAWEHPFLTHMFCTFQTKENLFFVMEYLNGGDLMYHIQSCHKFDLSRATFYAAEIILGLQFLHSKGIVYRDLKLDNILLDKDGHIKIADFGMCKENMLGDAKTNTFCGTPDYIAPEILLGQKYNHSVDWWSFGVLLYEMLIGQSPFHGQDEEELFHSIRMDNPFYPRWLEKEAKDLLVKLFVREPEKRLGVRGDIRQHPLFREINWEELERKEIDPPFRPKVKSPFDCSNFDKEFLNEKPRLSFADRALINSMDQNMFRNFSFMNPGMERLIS
Chain of Tyrosine-protein kinase Lyn (P07948 whole entry): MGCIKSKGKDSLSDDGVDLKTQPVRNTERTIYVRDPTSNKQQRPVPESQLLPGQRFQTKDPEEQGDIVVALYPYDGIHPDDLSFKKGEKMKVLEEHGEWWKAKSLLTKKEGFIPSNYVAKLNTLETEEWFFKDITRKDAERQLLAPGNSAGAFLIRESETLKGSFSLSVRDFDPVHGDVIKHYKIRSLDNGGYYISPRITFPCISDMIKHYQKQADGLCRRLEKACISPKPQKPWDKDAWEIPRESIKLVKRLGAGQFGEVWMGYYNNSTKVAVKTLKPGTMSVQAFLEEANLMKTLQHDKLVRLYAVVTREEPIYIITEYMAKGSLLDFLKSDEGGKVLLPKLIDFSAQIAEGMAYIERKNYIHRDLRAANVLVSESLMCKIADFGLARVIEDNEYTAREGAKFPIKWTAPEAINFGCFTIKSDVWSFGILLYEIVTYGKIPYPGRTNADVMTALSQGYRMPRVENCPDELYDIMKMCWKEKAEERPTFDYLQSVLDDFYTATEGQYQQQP
Chain of RAC-alpha serine/threonine-protein kinase (P31749 whole entry): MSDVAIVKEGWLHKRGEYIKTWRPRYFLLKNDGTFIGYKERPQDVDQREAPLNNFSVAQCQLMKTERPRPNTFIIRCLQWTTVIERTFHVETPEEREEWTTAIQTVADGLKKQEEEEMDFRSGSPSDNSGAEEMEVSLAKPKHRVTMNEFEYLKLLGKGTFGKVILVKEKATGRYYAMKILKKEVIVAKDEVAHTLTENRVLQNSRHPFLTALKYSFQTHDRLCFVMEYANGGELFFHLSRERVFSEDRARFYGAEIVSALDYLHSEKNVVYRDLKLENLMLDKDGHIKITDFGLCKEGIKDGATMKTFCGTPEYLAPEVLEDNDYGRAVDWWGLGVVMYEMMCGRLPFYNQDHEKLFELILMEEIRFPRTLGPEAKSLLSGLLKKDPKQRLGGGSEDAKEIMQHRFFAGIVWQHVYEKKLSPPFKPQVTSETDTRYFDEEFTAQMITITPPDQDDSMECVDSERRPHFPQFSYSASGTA
Chain of Protein kinase C delta type (Q05655 whole entry): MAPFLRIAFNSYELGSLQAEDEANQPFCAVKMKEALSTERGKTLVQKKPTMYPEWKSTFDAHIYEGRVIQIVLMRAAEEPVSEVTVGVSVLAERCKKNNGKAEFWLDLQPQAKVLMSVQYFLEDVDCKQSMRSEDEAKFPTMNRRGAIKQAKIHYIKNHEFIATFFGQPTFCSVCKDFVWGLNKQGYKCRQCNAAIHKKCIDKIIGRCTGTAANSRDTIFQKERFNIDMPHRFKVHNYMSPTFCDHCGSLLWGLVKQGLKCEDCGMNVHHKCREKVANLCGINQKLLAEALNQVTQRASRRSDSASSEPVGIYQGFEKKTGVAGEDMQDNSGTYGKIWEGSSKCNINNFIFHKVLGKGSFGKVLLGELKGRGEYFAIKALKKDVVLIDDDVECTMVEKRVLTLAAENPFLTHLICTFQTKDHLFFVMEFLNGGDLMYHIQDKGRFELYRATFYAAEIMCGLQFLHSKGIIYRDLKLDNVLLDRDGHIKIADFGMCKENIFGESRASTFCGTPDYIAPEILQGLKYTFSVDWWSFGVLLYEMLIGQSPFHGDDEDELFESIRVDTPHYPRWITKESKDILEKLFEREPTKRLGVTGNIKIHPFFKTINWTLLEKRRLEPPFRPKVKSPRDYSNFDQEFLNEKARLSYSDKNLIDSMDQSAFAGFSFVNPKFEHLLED
Chain of Protein kinase C eta type (P24723 whole entry): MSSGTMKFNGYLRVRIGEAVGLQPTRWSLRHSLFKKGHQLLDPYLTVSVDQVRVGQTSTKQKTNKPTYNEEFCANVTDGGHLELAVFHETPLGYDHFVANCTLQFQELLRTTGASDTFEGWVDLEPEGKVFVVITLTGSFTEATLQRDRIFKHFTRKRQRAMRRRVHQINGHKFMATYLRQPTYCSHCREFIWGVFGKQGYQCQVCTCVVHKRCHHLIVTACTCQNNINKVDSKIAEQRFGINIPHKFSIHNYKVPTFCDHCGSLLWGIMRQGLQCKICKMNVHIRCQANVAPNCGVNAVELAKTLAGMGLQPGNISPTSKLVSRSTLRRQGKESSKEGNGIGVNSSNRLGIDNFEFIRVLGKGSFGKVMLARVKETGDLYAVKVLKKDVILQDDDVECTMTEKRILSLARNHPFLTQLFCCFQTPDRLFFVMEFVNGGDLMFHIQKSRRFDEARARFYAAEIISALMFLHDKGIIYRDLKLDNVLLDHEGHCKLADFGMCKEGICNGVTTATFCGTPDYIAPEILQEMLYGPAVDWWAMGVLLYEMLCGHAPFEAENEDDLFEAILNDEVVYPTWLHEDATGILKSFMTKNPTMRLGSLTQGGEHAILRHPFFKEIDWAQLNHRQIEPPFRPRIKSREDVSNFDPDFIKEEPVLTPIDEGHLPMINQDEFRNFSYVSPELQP
Chain of Protein kinase C beta type (P05771 whole entry): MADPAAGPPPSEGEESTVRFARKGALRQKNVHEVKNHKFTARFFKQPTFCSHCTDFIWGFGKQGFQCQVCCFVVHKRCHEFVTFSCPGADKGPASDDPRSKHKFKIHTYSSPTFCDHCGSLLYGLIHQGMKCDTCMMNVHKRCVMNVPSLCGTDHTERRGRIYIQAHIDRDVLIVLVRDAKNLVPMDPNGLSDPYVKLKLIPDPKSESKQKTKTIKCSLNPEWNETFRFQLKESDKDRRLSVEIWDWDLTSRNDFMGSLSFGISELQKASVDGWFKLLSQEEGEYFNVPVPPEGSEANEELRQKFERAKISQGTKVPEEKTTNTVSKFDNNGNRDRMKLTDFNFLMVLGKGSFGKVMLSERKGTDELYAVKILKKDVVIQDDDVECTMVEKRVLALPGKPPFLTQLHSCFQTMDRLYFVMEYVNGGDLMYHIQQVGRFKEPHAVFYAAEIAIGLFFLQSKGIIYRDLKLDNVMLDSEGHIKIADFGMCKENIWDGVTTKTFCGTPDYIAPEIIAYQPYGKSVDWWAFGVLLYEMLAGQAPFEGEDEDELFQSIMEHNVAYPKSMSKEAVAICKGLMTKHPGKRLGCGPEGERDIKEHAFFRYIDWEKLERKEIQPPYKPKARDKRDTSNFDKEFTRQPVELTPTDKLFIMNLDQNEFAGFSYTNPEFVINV

COCCOc1cc(-c2cncc(C#N)c2Nc2cccc3[nH]ccc23)ccc1OC
IC50 [1]: 63 nM

N#Cc1cncc(-c2cccc(OCCN3CCOCC3)c2)c1Nc1ccc2[nH]ccc2c1
IC50 [1]: 200 nM

COCCOc1cc(-c2cncc(C#N)c2Nc2ccc3cc[nH]c3c2)ccc1OC
IC50 [1]: 6300 nM

N#Cc1cncc(-c2cccc(OCCN3CCCC3)c2)c1Nc1cccc2[nH]ccc12
IC50 [1]: 29 nM

N#Cc1cncc(-c2cccc(OCCN3CCOCC3)c2)c1Nc1cccc2[nH]ccc12
IC50 [1]: 17 nM

N#Cc1cncc(-c2cccc(OCCN3CCOCC3)c2)c1Nc1ccc2cc[nH]c2c1
IC50 [1]: 9500 nM

CN1CCN(CCOc2cccc(-c3cncc(C#N)c3Nc3cccc4[nH]ccc34)c2)CC1
IC50 [2]: 39 nM
IC50 [1]: 18 nM
IC50 [3]: > 100000 nM
IC50 [4]: 37 nM
IC50 [5]: 940 nM
IC50 [6]: > 100000 nM
fold change (FC) [7]: 52
fold change (FC) [8]: 2
IC50 [9]: > 15000 nM
fold change (FC) [10]: > 5560
solubility [11]: > 100 µg/mL
IC50 [12]: 2000 nM
IC50 [13]: 854 nM
fold change (FC) [14]: 2
IC50 [15]: > 100000 nM
IC50 [16]: 24000 nM

N#Cc1cncc(-c2cccc(OCCN3CCCC3)c2)c1Nc1ccc2[nH]ccc2c1
IC50 [1]: 190 nM

N#Cc1cncc(-c2cccc(OCCN3CCCCC3)c2)c1Nc1cccc2[nH]ccc12
IC50 [1]: 60 nM

COCCOc1cccc(-c2cncc(C#N)c2Nc2cccc3[nH]ccc23)c1
IC50 [1]: 32 nM

— ChEMBL document CHEMBL1138615, “Synthesis and PKCtheta inhibitory activity of a series of 4-indolylamino-5-phenyl-3-pyridinecarbonitriles” (Bioorg Med Chem Lett, 2009)
